This is an account of results in ChEMBL document CHEMBL1125434, “Preparation and in vitro and in vivo evaluation of quinolones with selective activity against gram-positive organisms” (1992).

Converted amounts (≈) assume the structure as drawn.

What all share (assay type): functional
Experiment [1] relates to Staphylococcus aureus. In words: In vitro minimum inhibitory concentration against Staphylococcus aureus NCTC 10649 using brain-heart infusion agar. The essentials: (§1)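 Overnight cultures were grown in BHI broth at 36 °C. Twofold dilutions of a 2000 µg/mL stock were made in BHI agar, giving 200–0.005 µg/mL. Plates received about 10^4 organisms and were incubated for 18 h at 36 °C. MIC was the lowest concentration with no visible growth on the plate.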

For experiment [2], the system named is Staphylococcus epidermidis. In words: In vitro minimum inhibitory concentration against Staphylococcus epidermidis 3159 using brain-heart infusion agar. Summed up:
as §1

The subject of a further experiment is Acinetobacter. The experiment can be described thus: In vitro minimum inhibitory concentration against Acinetobacter CMX 669 using brain-heart infusion agar. The essentials:
as §1

In experiment [3] the test system is Staphylococcus aureus. In words: In vitro minimum inhibitory concentration against Staphylococcus aureus ATCC 6538P using brain-heart infusion agar. Summed up:
as §1

The subject of another experiment is Enterococcus faecium. The experiment can be described thus: In vitro minimum inhibitory concentration against Enterococcus faecium ATCC 8043 using brain-heart infusion agar. Summed up: as §1
The next experiment concerns Streptococcus agalactiae. The experiment can be described thus: In vitro minimum inhibitory concentration against Streptococcus agalactiae CMX 508 using brain-heart infusion agar. Summed up:
as §1

Experiment [4] relates to Pseudomonas aeruginosa. In words: In vitro minimum inhibitory concentration against Pseudomonas aeruginosa K799 / WT using brain-heart infusion agar. Summed up: as §1
Another experiment concerns Klebsiella aerogenes. In words: In vitro minimum inhibitory concentration against Enterobacter aerogenes ATCC 13048 using brain-heart infusion agar. The essentials:
as §1

The test system of experiment [5] is Staphylococcus aureus. The experiment can be described thus: In vitro minimum inhibitory concentration against Staphylococcus aureus CMX 553 using brain-heart infusion agar. The essentials: as §1
For the next experiment, the system named is Streptococcus equinus. In words: In vitro minimum inhibitory concentration against Streptococcus bovis A5169 using brain-heart infusion agar. The essentials: as §1
Experiment [6] concerns Staphylococcus aureus. The experiment can be described thus: In vitro minimum inhibitory concentration against Staphylococcus aureus A 5177 using brain-heart infusion agar. Summed up:
as §1

A further experiment deals with Escherichia coli. The experiment can be described thus: In vitro minimum inhibitory concentration against Escherichia coli Juhl using brain-heart infusion agar. Summed up: as §1
Experiment [7] deals with Pseudomonas aeruginosa. The experiment can be described thus: In vitro minimum inhibitory concentration against Pseudomonas aeruginosa A5007 using brain-heart infusion agar. The essentials:
as §1

The next experiment deals with Streptococcus pyogenes. The experiment can be described thus: In vitro minimum inhibitory concentration against Streptococcus pyogenes 930 using brain-heart infusion agar. Summed up: as §1
The next experiment deals with Klebsiella pneumoniae. In words: In vitro minimum inhibitory concentration against Klebsiella pneumoniae 8045 using brain-heart infusion agar. Summed up: as §1
Experiment [8] deals with Staphylococcus aureus. In words: In vivo antibacterial activity against Staphylococcus aureus NCTC 10649 infected mouse by oral administration. The essentials: (§2)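 Compound was given in water or in dilute NaOH diluted with water, orally or subcutaneously. The dose was split equally between 1 and 5 h post-infection. Groups were 10 mice at ≥3 dose levels. ED50 was calculated from day-6 cumulative mortality by the trimmed Logit method.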

The test system of experiment [9] is Staphylococcus aureus. In words: In vivo antibacterial activity against Staphylococcus aureus NCTC 10649 infected mouse by subcutaneous administration. Particulars: sc. The essentials:
as §2

By MIC is commonly meant the lowest concentration found to suppress growth. Lower therefore signals inhibition by little substance. For the molecule `CO/N=C1\CCN(c2nc3c(cc2F)c(=O)c(C(=O)O)cn3C2CC2)C1`, the MIC was 0.02 µg/mL (≈ 0.0555 µM) in the experiment with Staphylococcus aureus [1]; 0.1 µg/mL (≈ 0.278 µM) in experiment [2]; 0.39 µg/mL (≈ 1.08 µM) in the experiment with Acinetobacter; 0.02 µg/mL (≈ 0.0555 µM) with Staphylococcus aureus [3]; 0.78 µg/mL (≈ 2.16 µM) in the experiment on Enterococcus faecium; 0.78 µg/mL (≈ 2.16 µM) against Streptococcus agalactiae. The MIC against Pseudomonas aeruginosa [4] was found to be 1.56 µg/mL (≈ 4.33 µM); with Klebsiella aerogenes, 0.78 µg/mL (≈ 2.16 µM); with Staphylococcus aureus [5], 0.05 µg/mL (≈ 0.139 µM); against Streptococcus equinus, 1.56 µg/mL (≈ 4.33 µM); with Staphylococcus aureus [6], 0.05 µg/mL (≈ 0.139 µM); against Escherichia coli, 0.39 µg/mL (≈ 1.08 µM). The MIC in the experiment on Pseudomonas aeruginosa [7] turned out to be 3.1 µg/mL (≈ 8.6 µM); against Streptococcus pyogenes it was 0.78 µg/mL (≈ 2.16 µM); against Klebsiella pneumoniae it was 0.1 µg/mL (≈ 0.278 µM).

For the molecule `CON=C1CCN(c2c(F)cc3c(=O)c(C(=O)O)cn(C4CC4)c3c2F)CC1`, the minimum inhibitory concentration (MIC) in the experiment on Staphylococcus aureus [1] amounted to 0.05 µg/mL (≈ 0.128 µM); in experiment [2], 0.1 µg/mL (≈ 0.256 µM); with Acinetobacter, 3.1 µg/mL (≈ 7.92 µM); against Staphylococcus aureus [3], 0.05 µg/mL (≈ 0.128 µM); in the experiment on Enterococcus faecium, 1.56 µg/mL (≈ 3.99 µM); against Streptococcus agalactiae it was 1.56 µg/mL (≈ 3.99 µM). The MIC against Pseudomonas aeruginosa [4] was over 100 µg/mL; with Klebsiella aerogenes, over 100 µg/mL; in the experiment with Staphylococcus aureus [5], 0.1 µg/mL (≈ 0.256 µM); against Streptococcus equinus, 3.1 µg/mL (≈ 7.92 µM); in the experiment on Staphylococcus aureus [6] it was 0.1 µg/mL (≈ 0.256 µM); against Escherichia coli, 1.56 µg/mL (≈ 3.99 µM). Moreover, the MIC is over 100 µg/mL with Pseudomonas aeruginosa [7], 1.56 µg/mL (≈ 3.99 µM) in the experiment with Streptococcus pyogenes and 3.1 µg/mL (≈ 7.92 µM) against Klebsiella pneumoniae.

As to `CO/N=C1/CCN(c2cc3c(cc2F)c(=O)c(C(=O)O)cn3-c2ccc(F)cc2F)C1`, the MIC against Staphylococcus aureus [1] came to 0.05 µg/mL (≈ 0.116 µM); in [2] it was 0.05 µg/mL (≈ 0.116 µM); with Acinetobacter it was 0.78 µg/mL (≈ 1.81 µM); against Staphylococcus aureus [3], 0.02 µg/mL (≈ 0.0464 µM); against Enterococcus faecium it was 0.39 µg/mL (≈ 0.904 µM); in the experiment on Streptococcus agalactiae, 0.39 µg/mL (≈ 0.904 µM). In addition, the MIC in the experiment with Pseudomonas aeruginosa [4] was 6.2 µg/mL (≈ 14.4 µM); against Klebsiella aerogenes, 3.1 µg/mL (≈ 7.19 µM); against Staphylococcus aureus [5], 0.05 µg/mL (≈ 0.116 µM); in the experiment on Streptococcus equinus, 1.56 µg/mL (≈ 3.62 µM); in the experiment on Staphylococcus aureus [6] it was 0.05 µg/mL (≈ 0.116 µM); in the experiment with Escherichia coli, 0.78 µg/mL (≈ 1.81 µM). Moreover, the MIC against Pseudomonas aeruginosa [7] is 6.2 µg/mL (≈ 14.4 µM); in the experiment on Streptococcus pyogenes, 0.39 µg/mL (≈ 0.904 µM); in the experiment on Klebsiella pneumoniae, 0.78 µg/mL (≈ 1.81 µM).

In the case of `O=C1CCN(c2c(F)cc3c(=O)c(C(=O)O)cn(C4CC4)c3c2F)C1`, the MIC in the experiment with Staphylococcus aureus [1] was found to be 0.39 µg/mL (≈ 1.12 µM); in experiment [2] it was 1.56 µg/mL (≈ 4.48 µM); in the experiment with Acinetobacter, 3.1 µg/mL (≈ 8.9 µM); in the experiment on Staphylococcus aureus [3], 0.78 µg/mL (≈ 2.24 µM); with Enterococcus faecium it was 6.2 µg/mL (≈ 17.8 µM); in the experiment with Streptococcus agalactiae, 12.5 µg/mL (≈ 35.9 µM). Also, the MIC against Pseudomonas aeruginosa [4] came out at 50 µg/mL (≈ 144 µM); against Klebsiella aerogenes, 1.56 µg/mL (≈ 4.48 µM); against Staphylococcus aureus [5], 0.39 µg/mL (≈ 1.12 µM); against Streptococcus equinus, 50 µg/mL (≈ 144 µM); in the experiment with Staphylococcus aureus [6] it was 0.78 µg/mL (≈ 2.24 µM); against Escherichia coli it was 0.39 µg/mL (≈ 1.12 µM). Also, the minimal inhibitory concentration (MIC) against Pseudomonas aeruginosa [7] worked out at 50 µg/mL (≈ 144 µM); in the experiment on Streptococcus pyogenes, 25 µg/mL (≈ 71.8 µM); against Klebsiella pneumoniae, 0.39 µg/mL (≈ 1.12 µM).

The term ED50 denotes the midpoint of the dose-response relation. Consider `O=C(O)c1cn(C2CC2)c2cc(N3CCNCC3)c(F)cc2c1=O` [CIPROFLOXACIN], for which the figures for the ED50 in the experiment on Staphylococcus aureus [8] and in the experiment on Staphylococcus aureus [9] were 15.5 mg/kg and 1.6 mg/kg, respectively.

On to `O=C1CCN(c2cc3c(cc2F)c(=O)c(C(=O)O)cn3C2CC2)C1`, for which the MIC against Staphylococcus aureus [1] was 1.56 µg/mL (≈ 4.72 µM); in [2] it was 3.1 µg/mL (≈ 9.38 µM); in the experiment on Acinetobacter, 50 µg/mL (≈ 151 µM); against Staphylococcus aureus [3] it was 1.56 µg/mL (≈ 4.72 µM); in the experiment on Enterococcus faecium, over 100 µg/mL; with Streptococcus agalactiae it was 100 µg/mL (≈ 303 µM). In addition, the MIC is over 100 µg/mL with Pseudomonas aeruginosa [4]; 12.5 µg/mL (≈ 37.8 µM) against Klebsiella aerogenes; 3.1 µg/mL (≈ 9.38 µM) with Staphylococcus aureus [5]; over 100 µg/mL against Streptococcus equinus; 3.1 µg/mL (≈ 9.38 µM) against Staphylococcus aureus [6]; 6.2 µg/mL (≈ 18.8 µM) in the experiment on Escherichia coli. Moreover, the MIC in the experiment on Pseudomonas aeruginosa [7] is over 100 µg/mL; against Streptococcus pyogenes, over 100 µg/mL; in the experiment with Klebsiella pneumoniae, 6.2 µg/mL (≈ 18.8 µM).

As for `O=C1CCN(c2cc3c(cc2F)c(=O)c(C(=O)O)cn3-c2ccc(F)cc2F)C1`, the minimum inhibitory concentration (MIC) was 0.39 µg/mL (≈ 0.969 µM) in the experiment on Staphylococcus aureus [1]; 1.56 µg/mL (≈ 3.88 µM) in experiment [2]; 12.5 µg/mL (≈ 31.1 µM) in the experiment with Acinetobacter; 0.39 µg/mL (≈ 0.969 µM) in the experiment on Staphylococcus aureus [3]; 25 µg/mL (≈ 62.1 µM) in the experiment with Enterococcus faecium; 12.5 µg/mL (≈ 31.1 µM) in the experiment with Streptococcus agalactiae. In addition, the MIC is 50 µg/mL (≈ 124 µM) with Pseudomonas aeruginosa [4]; 12.5 µg/mL (≈ 31.1 µM) against Klebsiella aerogenes; 1.56 µg/mL (≈ 3.88 µM) against Staphylococcus aureus [5]; over 100 µg/mL with Streptococcus equinus; 1.56 µg/mL (≈ 3.88 µM) against Staphylococcus aureus [6]; 12.5 µg/mL (≈ 31.1 µM) in the experiment on Escherichia coli. The values for the MIC in the experiment on Pseudomonas aeruginosa [7], in the experiment with Streptococcus pyogenes and with Klebsiella pneumoniae were over 100 µg/mL, 25 µg/mL (≈ 62.1 µM) and 6.2 µg/mL (≈ 15.4 µM), respectively.
